Data taken from ChEMBL document CHEMBL1126303, “Syntheses and affinities of novel organometallic-labeled estradiol derivatives: a structure-affinity relationship” (J Med Chem, 1992).
“And” between values parts separate entries of the source, which are not always exact repeats. Equal entries are not always repeated.

Biological target: Estrogen receptor (Ovis aries) (UniProt P49885+Q9TU15)
Test: Relative binding affinity against the estrogen receptor using lamb uterine cytosol as a source of receptor and [3H]-estradiol as a tracer
Type: protein assay
Details: Uterus
Summary of the method: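 Competitive radiometric binding on lamb uterine cytosol (105000g supernatant in 0.05 M Tris-HCl, 0.25 M sucrose, 0.1% β-mercaptoethanol, pH 7.4), 5 mg protein/mL. Incubated 3 h at 0 °C with 2 × 10⁻⁹ M [³H]estradiol plus competitor at nine concentrations, 1×10⁻¹⁰ to 1×10⁻⁶ M. Bound/free separated by protamine sulfate precipitation and filtration, then scintillation counting. Logit-transformed; RBA = IC50 estradiol/competitor ×100; mean of two determinations.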

Chain of Estrogen receptor (Ovis aries) (Q9TU15 whole entry, looked up, chain 1 of 2): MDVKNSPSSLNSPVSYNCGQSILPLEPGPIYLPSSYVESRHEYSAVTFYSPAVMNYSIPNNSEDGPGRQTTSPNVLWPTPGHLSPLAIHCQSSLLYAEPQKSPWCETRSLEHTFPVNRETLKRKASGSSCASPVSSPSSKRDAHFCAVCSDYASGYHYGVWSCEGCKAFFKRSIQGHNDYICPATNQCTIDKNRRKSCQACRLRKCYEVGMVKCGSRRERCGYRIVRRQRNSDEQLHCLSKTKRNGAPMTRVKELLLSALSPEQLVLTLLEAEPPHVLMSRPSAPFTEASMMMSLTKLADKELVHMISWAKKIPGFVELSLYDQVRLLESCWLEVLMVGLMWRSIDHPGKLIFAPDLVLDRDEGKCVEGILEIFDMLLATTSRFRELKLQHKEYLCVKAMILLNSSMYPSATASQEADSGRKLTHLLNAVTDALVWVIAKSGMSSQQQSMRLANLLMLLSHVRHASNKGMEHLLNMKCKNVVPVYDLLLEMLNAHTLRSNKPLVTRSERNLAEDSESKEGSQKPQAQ
Chain of Estrogen receptor (Ovis aries) (P49885 whole entry, looked up, chain 2 of 2): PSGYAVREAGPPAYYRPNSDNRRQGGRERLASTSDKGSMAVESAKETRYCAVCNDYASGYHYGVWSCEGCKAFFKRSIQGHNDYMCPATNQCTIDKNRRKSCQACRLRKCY

| Compound | RBA |
| --- | --- |
| (alpha,beta)-[Cp*Ru(17beta-estradiol)][CF3SO3] | 2.9% |
| (17-alpha(phenylethynyl)-17beta-estradiol)tricarbonylchromium | 24% |
| [Cp Ru(eta5-17beta-estradienonyl)] | 0.1% |
| (17alpha)-[Cp Ruphenyl]-17beta-estradiol)][CF3SO3] | 0% |
| (alpha,beta)-[Cp Ru(17beta-estradiol)][PF6-] | 0.1% |
| (17-alpha-phenyl-17beta-estradiol)tricarbonylchromium | 11% |
| C[C@]12CC[C@@H]3c4ccc(O)cc4CC[C@H]3[C@@H]1CC[C@@]2(O)C#Cc1ccccc1 | 27% |

Other lines, results leading:

| RBA | Compound |
| --- | --- |
| 0.44% and 0.46% | alpha [Cp Ru[eta5-17beta-estradienonyl] [BF4] |
| 25% | C[C@]12CC[C@@H]3c4ccc(O)cc4CC[C@H]3[C@@H]1CC[C@@]2(O)c1ccccc1 |
| 15% | 17alpha-ferrocenyl-17beta-estradiol |
